# Reference: ChEMBL document CHEMBL3853327 (J Med Chem, 2016)
# Columns and labels:
# [1] = Selectivity index, ratio of CC50 for human mock-infected MT4 cells to EC50 for HIV1 3B harboring reverse transcriptase K103N mutant infected in human MT4 cells; format: toxicity, cell-based; settings: MT4 cells (mock-infected for CC50, HIV-1 infected for EC50)
# Procedure, shortened: (§1)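 Selectivity index is CC50/EC50. CC50 is the concentration that reduces OD540 of mock-infected MT-4 cells by 50% in the 5-day MTT assay. EC50 is the 50% protection from virus-induced cytopathicity, measured in parallel on infected wells.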
# [2] = test system: Human immunodeficiency virus 1; assay: Antiviral activity against wild type HIV1 3B harboring reverse transcriptase infected in human MT4 cells assessed as protection against virus induced cytotoxicity after 5 days by MTT assay; format: functional, cell-based; settings: Human immunodeficiency virus 1, 3B, MT4, 120 h
# Procedure, shortened: (§2)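 MTT cytopathicity assay in MT-4 cells (6 × 10^5 cells/mL). Compounds serially diluted 5-fold in triplicate wells, run in parallel on infected and mock-infected cells. Virus added at 100−300 CCID50 per well. Viability read spectrophotometrically at 540 and 690 nm after 5 days, using the median OD of three wells.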
# [3] = Antiviral activity against HIV2 ROD harboring reverse transcriptase infected in human MT4 cells assessed as protection against virus induced cytotoxicity after 5 days by MTT assay; format: functional, cell-based, Human immunodeficiency virus type 2 (ISOLATE ROD); settings: Human immunodeficiency virus 2, MT4, 120 h
# Procedure, shortened: as §2, with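 “wells. EC50 is the concentration giving 50% protection from viral cytopathogenicity.” for “wells.”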
# [4] = Cytotoxicity against human mock-infected MT4 cells assessed as reduction in cell viability after 5 days by MTT assay; format: toxicity, cell-based
# Procedure, shortened: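 Mock-infected MT-4 cells (6 × 10^5 cells/mL at seeding) with serial 5-fold compound dilutions in triplicate wells. Viability read by MTT after 5 days, absorbance at 540 and 690 nm, median OD of three wells. CC50 is the concentration reducing OD540 of mock-infected cells by 50%.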
# [5] = Selectivity index, ratio of CC50 for human mock-infected MT4 cells to EC50 for wild type HIV1 3B harboring reverse transcriptase infected in human MT4 cells; format: toxicity, cell-based; settings: MT4 cells (mock-infected for CC50, HIV-1 infected for EC50); procedure, shortened: as §1
# [6] = Selectivity index, ratio of CC50 for human mock-infected MT4 cells to EC50 for HIV1 RES056 harboring reverse transcriptase K103N/Y181C double mutant infected in human MT4 cells; format: toxicity, cell-based; settings: MT4 cells (mock-infected for CC50, HIV-1 infected for EC50); procedure, shortened: as §1
# [7] = test system: Human immunodeficiency virus 1; assay: Antiviral activity against HIV1 3B harboring reverse transcriptase L100I mutant infected in human MT4 cells assessed as protection against virus induced cytotoxicity after 5 days by MTT assay; format: functional, cell-based; settings: Human immunodeficiency virus 1, 3B, MT4, 120 h
# Procedure, shortened: as §2, with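 “wells. EC50 is the concentration giving 50% protection from viral cytopathogenicity.” for “wells.”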
# [8] = test system: Human immunodeficiency virus 1; assay: Antiviral activity against HIV1 3B harboring reverse transcriptase K103N mutant infected in human MT4 cells assessed as protection against virus induced cytotoxicity after 5 days by MTT assay; format: functional, cell-based; settings: Human immunodeficiency virus 1, 3B, MT4, 120 h
# Procedure, shortened: as §2, with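 “wells. EC50 is the concentration giving 50% protection from viral cytopathogenicity.” for “wells.”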
# [9] = test system: Human immunodeficiency virus 1; assay: Antiviral activity against HIV1 3B harboring reverse transcriptase Y181C mutant infected in human MT4 cells assessed as protection against virus induced cytotoxicity after 5 days by MTT assay; format: functional, cell-based; settings: Human immunodeficiency virus 1, 3B, MT4, 120 h; procedure, shortened: as §2
# [10] = test system: Human immunodeficiency virus 1; assay: Antiviral activity against HIV1 3B harboring reverse transcriptase Y188L mutant infected in human MT4 cells assessed as protection against virus induced cytotoxicity after 5 days by MTT assay; format: functional, cell-based; settings: Human immunodeficiency virus 1, 3B, MT4, 120 h
# Procedure, shortened: as §2, with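 “wells. EC50 is the concentration giving 50% protection from viral cytopathogenicity.” for “wells.”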
# [11] = test system: Human immunodeficiency virus 1; assay: Antiviral activity against HIV1 3B harboring reverse transcriptase E138K mutant infected in human MT4 cells assessed as protection against virus induced cytotoxicity after 5 days by MTT assay; format: functional, cell-based; settings: Human immunodeficiency virus 1, 3B, MT4, 120 h
# Procedure, shortened: as §2, with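 “wells. EC50 is the concentration giving 50% protection from viral cytopathogenicity.” for “wells.”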
# [12] = test system: Human immunodeficiency virus 1; assay: Antiviral activity against HIV1 3B harboring reverse transcriptase F227L/V106A double mutant infected in human MT4 cells assessed as protection against virus induced cytotoxicity after 5 days by MTT assay; format: functional, cell-based; settings: Human immunodeficiency virus 1, 3B, MT4, 120 h
# Procedure, shortened: as §2, with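 “wells. EC50 is the concentration giving 50% protection from viral cytopathogenicity.” for “wells.”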
# [13] = Selectivity index, ratio of CC50 for human mock-infected MT4 cells to EC50 for HIV1 3B harboring reverse transcriptase L100I mutant infected in human MT4 cells; format: toxicity, cell-based; settings: MT4 cells (mock-infected for CC50, HIV-1 infected for EC50); procedure, shortened: as §1
# [14] = Selectivity index, ratio of CC50 for human mock-infected MT4 cells to EC50 for HIV1 3B harboring reverse transcriptase Y181C mutant infected in human MT4 cells; format: toxicity, cell-based; settings: MT4 cells (mock-infected for CC50, HIV-1 infected for EC50); procedure, shortened: as §1
# [15] = Selectivity index, ratio of CC50 for human mock-infected MT4 cells to EC50 for HIV1 3B harboring reverse transcriptase Y188L mutant infected in human MT4 cells; format: toxicity, cell-based; settings: MT4 cells (mock-infected for CC50, HIV-1 infected for EC50); procedure, shortened: as §1
# [16] = Selectivity index, ratio of CC50 for human mock-infected MT4 cells to EC50 for HIV1 3B harboring reverse transcriptase E138K mutant infected in human MT4 cells; format: toxicity, cell-based; settings: MT4 cells (mock-infected for CC50, HIV-1 infected for EC50); procedure, shortened: as §1
# [17] = Selectivity index, ratio of CC50 for human mock-infected MT4 cells to EC50 for HIV1 3B harboring reverse transcriptase F227L/V106A double mutant infected in human MT4 cells; format: toxicity, cell-based; settings: MT4 cells (mock-infected for CC50, HIV-1 infected for EC50); procedure, shortened: as §1
# [18] = test system: Human immunodeficiency virus 1; assay: Potency index, ratio of ETV EC50 to compound EC50 for HIV1 3B harboring reverse transcriptase Y181C mutant infected in human MT4 cells; format: functional
# [19] = test system: Human immunodeficiency virus 1; assay: Potency index, ratio of ETV EC50 to compound EC50 for HIV1 3B harboring reverse transcriptase YI88L mutant infected in human MT4 cells; format: functional
# [20] = test system: Human immunodeficiency virus 1; assay: Potency index, ratio of ETV EC50 to compound EC50 for HIV1 3B harboring reverse transcriptase E138K mutant infected in human MT4 cells; format: functional
# [21] = Inhibition of recombinant wild type HIV1 reverse transcriptase using DIG-dUTP/biotin-dUTP/dTTP assessed as suppression of biotin-dUTP incorporation after 1 hr by ELISA; parameters: species or system Human immunodeficiency virus 1
# Procedure, shortened: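 Recombinant WT HIV-1 RT in a Roche colorimetric kit: template plus DIG-dUTP, biotin-dUTP and dTTP, ±inhibitor, 1 h at 37 °C. Product captured on streptavidin plate 1 h at 37 °C, anti-DIG-POD 1 h at 37 °C, ABTS developed at 25 °C, read at OD405. IC50 is the concentration inhibiting biotin-dUTP incorporation by 50%.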
# [22] = molecular target: Human immunodeficiency virus type 1 reverse transcriptase (Human immunodeficiency virus 1, UniProt Q72547, K103N/Y181C); assay: Inhibition of recombinant HIV1 reverse transcriptase K103N/Y181C double mutant using DIG-dUTP/biotin-dUTP/dTTP assessed as suppression of biotin-dUTP incorporation after 1 hr by ELISA
# [23] = test system: Human immunodeficiency virus 1; assay: Fold resistance, ratio of IC50 for recombinant HIV1 reverse transcriptase K103N/Y181C double mutant to IC50 for wild type HIV1 reverse transcriptase
# Procedure, shortened: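 Ratio of mutant to WT IC50. Recombinant WT and K103N/Y181C RT were assayed with a kit: template plus DIG-dUTP, biotin-dUTP and dTTP, with or without inhibitor, 1 h at 37 °C. Product was captured on streptavidin, detected with anti-DIG-POD and ABTS, and read at 405 nm. IC50 is the concentration inhibiting biotin-dUTP incorporation by 50%.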
Structure (SMILES),selectivity ratio [1],EC50 [2] [nM],EC50 [3] [nM],CC50 at 120 h [4] [nM],selectivity ratio [5],selectivity ratio [6],EC50 [7] [nM],EC50 [8] [nM],EC50 [9] [nM],EC50 [10] [nM],EC50 [11] [nM],EC50 [12] [nM],selectivity ratio [13],selectivity ratio [14],selectivity ratio [15],selectivity ratio [16],selectivity ratio [17],Ratio EC50 [18],Ratio EC50 [19],Ratio EC50 [20],also measured
CNS(=O)(=O)c1ccc(CN2CCC(Nc3nc(Oc4c(C)cc(C#N)cc4C)c4sccc4n3)CC2)cc1,2880,1.5,> 4420,4420,2790,136,4.5,1.5,4.8,6.8,6.6,4.1,972,911,647,665,1090,2,2,2,
Cc1cc(C#N)cc(C)c1Oc1nc(NC2CCN(Cc3ccc(C(N)=O)cc3)CC2)nc2ccsc12,53800,1.4,> 95400,95400,66900,1110,10.8,1.8,5.3,8.6,4.5,10.7,8760,18100,11100,21300,8860,2,2,2,
Cc1cc(C#N)cc(C)c1Oc1nc(NC2CCN(Cc3ccc(S(C)(=O)=O)cc3)CC2)nc2ccsc12,1800,22.1,> 22300,22300,1000,50,73,12,36,41,39,44,306,622,543,566,507,,,,IC50 [21]: 1510 nM; IC50 [22]: 2830 nM; Ratio IC50 [23]: 1.87
Cc1cc(C)c(Oc2nc(NC3CCN(Cc4cccc(F)c4)CC3)nc3ccsc23)c(C)c1,165,39.1,> 24600,24600,628,3,1530,149,252,599,172,3120,16,98,41,143,8,,,,IC50 [21]: 790 nM; IC50 [22]: 40400 nM; Ratio IC50 [23]: 51.2
COC(=O)c1ccc(CN2CCC(Nc3nc(Oc4c(C)cc(C)cc4C)c4sccc4n3)CC2)cc1,263,15.4,> 24900,24900,1610,5,650,94.6,161,243,39.5,1850,38,154,102,629,13,,,,IC50 [21]: 1240 nM; IC50 [22]: 12300 nM; Ratio IC50 [23]: 9.92
Cc1cc(C#N)cc(C)c1Oc1nc(NC2CCN(Cc3ccc(NS(C)(=O)=O)cc3)CC2)nc2ccsc12,35700,1.5,> 68300,68300,44200,261,13.6,1.9,6.9,8.2,6.9,32.2,5020,9890,8870,9900,2120,2,2,2,
